Test [1] deals with T1, Cathepsin B (Homo sapiens, UniProt P07858). The test can be described thus: Inhibition of human recombinant cathepsin B endopeptidase activity using Z-Arg-Arg-AMC substrate.
In test [2] the target is T1, Cathepsin B. The test can be described thus: Noncompetitive inhibition of human recombinant cathepsin B exopeptidase activity using Abz-Gly-Ile-Val-Arg-Ala-Lys(Dnp)-OH substrate. In short, it runs like this: (§1)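 Human recombinant catB, preactivated 5 min at 37 °C in assay buffer containing 0.1% PEG 8000, 5 mM DTT and 1.5 mM EDTA. […] Exopeptidase: 60 mM acetate pH 5.0, Abz-GIVRAK(Dnp)-OH 1/3/6 μM (Km 6.3 μM). Inhibitor 0–200 μM, 5% DMSO, 37 °C, fluorescence rate; two runs in duplicate.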

In test [3] the target is T1, Cathepsin B. The test can be described thus: Mixed inhibition of human recombinant cathepsin B endopeptidase activity using Z-Arg-Arg-AMC substrate assessed as inhibition constant for enzyme-substrate-inhibitor complex.
The target in test [4] is T1, Cathepsin B. The test can be described thus: Mixed inhibition of human recombinant cathepsin B […] assessed as inhibition constant for enzyme-inhibitor complex.
In test [5] the target is T1, Cathepsin B. The test can be described thus: Mixed inhibition of human recombinant cathepsin B exopeptidase activity using Abz-Gly-Ile-Val-Arg-Ala-Lys(Dnp)-OH substrate assessed as inhibition constant for enzyme-substrate-inhibitor complex. In short, it runs like this: (§2)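 Recombinant human catB was preactivated for 5 min at 37 °C in 60 mM acetate pH 5.0 with 0.1% PEG 8000, 5 mM DTT and 1.5 mM EDTA. Abz-GIVRAK(Dnp)-OH was used at 1, 3 and 6 μM (Km 6.3 μM), with inhibitor at 0–200 μM (seven levels) and 5% DMSO. […] Run twice, each in duplicate.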

In test [6] the target is T1, Cathepsin B. Nature of the test: Mixed inhibition of human recombinant cathepsin B exopeptidase activity using Abz-Gly-Ile-Val-Arg-Ala-Lys(Dnp)-OH substrate assessed as inhibition constant for enzyme-inhibitor complex. In short, it runs like this: as §2
In test [7] the target is T1, Cathepsin B. Nature of the test: Inhibition of human recombinant cathepsin B exopeptidase activity using Abz-Gly-Ile-Val-Arg-Ala-Lys(Dnp)-OH substrate.
The target in test [8] is T1, Cathepsin B. The test can be described thus: Uncompetitive inhibition of human recombinant […] assessed as inhibition constant for enzyme-substrate-inhibitor complex.
Test [9] deals with T1, Cathepsin B. The test can be described thus: Competitive inhibition of human recombinant cathepsin B exopeptidase activity using Abz-Gly-Ile-Val-Arg-Ala-Lys(Dnp)-OH substrate assessed as inhibition constant for enzyme-inhibitor complex. The method in brief:
as §1

For test [10], the species on record is Homo sapiens. The test can be described thus: Selectivity ratio of Ki for human liver cathepsin H to Ki for human recombinant cathepsin B.
For test [11], the species on record is Homo sapiens. The test can be described thus: Selectivity ratio of Ki for human recombinant cathepsin L to Ki for human recombinant cathepsin B.
For the next test, the target named is Procathepsin L (Homo sapiens, UniProt P07711). The test can be described thus: Competitive inhibition of human recombinant cathepsin L endopeptidase activity using Z-FR-AMC substrate expressed in Escherichia coli assessed as inhibition constant for enzyme-inhibitor complex. In short, it runs like this:
(§3)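 Ki from rates at three substrate levels with inhibitor at 0, 20, 40, 60, 80, 100 and 200 μM. Enzymes were preactivated 5 min at 37 °C. CatL (recombinant, E. coli): 100 mM acetate pH 5.5, Z-Phe-Arg-AMC 0.5/1/4 μM. CatH (native, human liver): 100 mM phosphate pH 6.8, Arg-AMC 20/80/160 μM. Buffers held 0.1% PEG 8000, 5 mM DTT and 1.5 mM EDTA, plus 5% DMSO. Two runs in duplicate.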

The target of test [12] is T2, Pro-cathepsin H (Homo sapiens, UniProt P09668).
T2 sequence (P09668 whole entry): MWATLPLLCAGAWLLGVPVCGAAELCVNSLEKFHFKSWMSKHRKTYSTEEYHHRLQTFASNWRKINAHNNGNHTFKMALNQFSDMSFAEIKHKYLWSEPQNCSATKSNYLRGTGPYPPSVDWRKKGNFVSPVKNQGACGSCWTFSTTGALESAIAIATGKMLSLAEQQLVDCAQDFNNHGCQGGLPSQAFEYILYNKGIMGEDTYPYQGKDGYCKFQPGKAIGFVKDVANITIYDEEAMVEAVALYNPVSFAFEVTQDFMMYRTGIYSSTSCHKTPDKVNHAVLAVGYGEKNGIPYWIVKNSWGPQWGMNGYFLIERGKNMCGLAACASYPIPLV
Nature of the test: Noncompetitive inhibition of human liver cathepsin H endopeptidase activity using R-AMC substrate assessed as inhibition constant for enzyme-substrate-inhibitor complex. The method in brief: (§4)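 Native catH isolated from human liver was preactivated for 5 min at 37 °C in 100 mM phosphate pH 6.8 with 0.1% PEG 8000, 5 mM DTT and 1.5 mM EDTA. Arg-AMC was used at 20, 80 and 160 μM, with inhibitor at 0–200 μM (seven levels) and 5% DMSO. […] Run twice in duplicate.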

The target in test [13] is T2, Pro-cathepsin H. The test can be described thus: Noncompetitive inhibition of human liver cathepsin H endopeptidase activity using R-AMC substrate assessed as inhibition constant for enzyme-inhibitor complex. In short, it runs like this:
as §4

The target of test [14] is T2, Pro-cathepsin H. The test can be described thus: Uncompetitive inhibition of human liver cathepsin H endopeptidase activity using R-AMC substrate assessed as inhibition constant for enzyme-substrate-inhibitor complex. The method in brief:
as §3

In the next test the test system is MCF-10A. Nature of the test: Inhibition of human MCF10A neoT cell invasion expressing c-Ha-Ras oncogene at 5 uM after 30 mins relative to DMSO-treated control. It is filed as functional. To be noted: 72 h, in the assay text read “after 72 hrs” for “after 30 mins”. In short, it runs like this: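 xCELLigence CIM-16 invasion assay. Upper chamber coated with 5 mg/mL Matrigel; lower well coated with bovine fibronectin. Compound 5 μM or 0.05% DMSO in both chambers, equilibrated 30 min at 37 °C. Then 3 × 10^4 cells seeded in serum-free medium, cell index read every 15 min for 72 h. Invasion = cell index with compound / DMSO; mean ± SD, n = 4, two experiments.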

The source made the active and inactive calls. No cut-off for these calls is given here.

Drawing on ChEMBL document CHEMBL2311469, “Development of new cathepsin B inhibitors: combining bioisosteric replacements and structure-based design to explore the structure-activity relationships of nitroxoline derivatives” (J Med Chem, 2013), this text covers inhibition, Ki and Ratio Ki for 33 compounds.

For orientation: inhibition means the change of the read-out against control, counted positive when it falls. What is called Ki is the equilibrium dissociation constant of an inhibitor or competing ligand from its target.

Procathepsin L, sequence (P07711 whole entry): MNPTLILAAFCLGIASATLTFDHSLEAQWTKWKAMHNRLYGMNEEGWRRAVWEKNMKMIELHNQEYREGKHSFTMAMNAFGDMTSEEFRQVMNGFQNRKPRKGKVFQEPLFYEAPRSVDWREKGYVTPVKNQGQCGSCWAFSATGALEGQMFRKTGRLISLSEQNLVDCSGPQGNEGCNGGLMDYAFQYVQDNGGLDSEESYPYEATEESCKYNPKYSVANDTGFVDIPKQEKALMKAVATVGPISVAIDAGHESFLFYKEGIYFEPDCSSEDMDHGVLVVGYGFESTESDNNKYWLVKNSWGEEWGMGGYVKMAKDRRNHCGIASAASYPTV

As for `O=S(=O)(O)c1ccc(O)c2ccccc12`, the inhibition entry at Cathepsin B [1] was “inactive”.

On to `O=[N+]([O-])c1ccc(N2CCOCC2)c2ccccc12`, for which the Ki at Cathepsin B [2] was found to be 85 µM; on Cathepsin B [3] it was 125 µM; at Cathepsin B [4], 289 µM.

With `CCN(CC)C(=O)C1CCCN(c2ccc([N+](=O)[O-])c3cccnc23)C1` (racemic), the Ki on Cathepsin B [5] is 36 µM; at Cathepsin B [6], 105 µM; at Cathepsin B [3], 117 µM; at Cathepsin B [4], 155 µM.

On to `O=[N+]([O-])c1ccc(NCc2ccccc2)c2ncccc12`, for which the Ki on Cathepsin B [2] turned out to be 364 µM; at Cathepsin B [3] it was 127 µM; at Cathepsin B [4], 349 µM.

For the compound `Nc1c(O)cc(S(=O)(=O)O)c2ccccc12`, on Cathepsin B [1], the inhibition entry is “inactive”.

As to `O=[N+]([O-])c1cc(CN2CCN(Cc3cccnc3)CC2)c(O)c2ncccc12`, the inhibition constant (Ki) at Cathepsin B [2] was 364 µM; at Cathepsin B [3] it was 171 µM; at Cathepsin B [4] it was 311 µM.

Take `Nc1ccc([N+](=O)[O-])c2ccccc12`: the figures for the Ki on Cathepsin B [2], on Cathepsin B [3] and at Cathepsin B [4] were 147 µM, 111 µM and 217 µM, respectively.

Regarding `O=[N+]([O-])c1ccc(O)c2ccccc12`, at Cathepsin B [7], the inhibition entry was “inactive”. For the same compound, the Ki on Cathepsin B [3] was 84 µM; at Cathepsin B [4] it was 373 µM.

For the compound `CCNCc1cc([N+](=O)[O-])c2cccnc2c1O`, the Ki on Cathepsin B [2] turned out to be 136 µM; on Cathepsin B [3], 82 µM; at Cathepsin B [4], 117 µM.

In the case of `CN(CCc1ccccc1)c1ccc([N+](=O)[O-])c2cccnc12`, the values for the Ki at Cathepsin B [2] and at Cathepsin B [8] were 350 µM and 175 µM, respectively.

Take `CN(C)c1ccc([N+](=O)[O-])c2cccnc12`: the inhibition result on Cathepsin B [7] and at Cathepsin B [1] was “inactive” each time.

With `CCOC(=O)[C@@H]1CCCC[C@@H]1NCc1cc([N+](=O)[O-])c2cccnc2c1O`, the inhibition constant (Ki) on Cathepsin B [2] stood at 130 µM; on Cathepsin B [3], 74 µM; on Cathepsin B [4], 132 µM.

For `CN(Cc1ccccc1)c1ccc([N+](=O)[O-])c2cccnc12`, the Ki at Cathepsin B [9] is 196 µM; at Cathepsin B [3] it was 137 µM; at Cathepsin B [4], 242 µM.

In the case of `O=[N+]([O-])c1ccc(N2CCOCC2)c2ncccc12`, the Ki was 155 µM on Cathepsin B [2], 153 µM on Cathepsin B [3] and 180 µM at Cathepsin B [4].

For `N#CCNc1ccc([N+](=O)[O-])c2ccccc12`, the inhibition result on Cathepsin B [7] and on Cathepsin B [1] was “inactive” each time.

As to `CC1CCN(c2ccc([N+](=O)[O-])c3cccnc23)CC1`, the values for the Ratio Ki in the test listed under Homo sapiens [10] and in the test listed under Homo sapiens [11] were 9 and 6, respectively. For the same compound, the Ki on Procathepsin L was found to be 155 µM; on Pro-cathepsin H [12], 221 µM; at Pro-cathepsin H [13], 221 µM; at Cathepsin B [2], 24 µM; at Cathepsin B [3], 105 µM; on Cathepsin B [4] it was 207 µM.

Regarding `Nc1c(Br)cc([N+](=O)[O-])c2ccccc12`, the Ratio Ki in the test listed under Homo sapiens [10] is 11; in the test filed under Homo sapiens [11] it was greater than 6. The Ki amounted to 182 µM on Procathepsin L, 354 µM on Pro-cathepsin H [14], 212 µM on Cathepsin B [2] and 32 µM on Cathepsin B [8].

`C[C@@H]1CCCCN1Cc1cc([N+](=O)[O-])c2cccnc2c1O`: the figures for the Ki on Cathepsin B [2], at Cathepsin B [3] and on Cathepsin B [4] were 243 µM, 116 µM and 203 µM, respectively.

For `O=[N+]([O-])c1ccc(NCc2ccccn2)c2ncccc12`, the values for the inhibitory constant (Ki) on Cathepsin B [2], on Cathepsin B [3] and on Cathepsin B [4] were 47 µM, 87 µM and 107 µM, respectively.

As to `O=[N+]([O-])c1ccc(N2CCCC2)c2ncccc12`, the inhibition entry on Cathepsin B [7] is “inactive”.

Regarding `O=[N+]([O-])c1cc([N+](=O)[O-])c2cccnc2c1O`, the inhibitory constant (Ki) on Cathepsin B [2] came to 146 µM; on Cathepsin B [8], 72 µM.

Consider `O=C(O)c1cc([N+](=O)[O-])c2cccnc2c1O`, for which the results for the Ki at Cathepsin B [9] and on Cathepsin B [8] were 221 µM and 117 µM, respectively.

With `CN(CC#N)Cc1cc([N+](=O)[O-])c2cccnc2c1O`, the results for the Ki at Cathepsin B [2], on Cathepsin B [3] and on Cathepsin B [4] were 172 µM, 76 µM and 126 µM, respectively.

As for `O=C(O)[C@@H]1CCCC[C@@H]1NCc1cc([N+](=O)[O-])c2cccnc2c1O`, the Ki was 250 µM on Cathepsin B [9], 125 µM at Cathepsin B [3] and 181 µM on Cathepsin B [4].

With `N#CCN(CC#N)c1ccc([N+](=O)[O-])c2ccccc12`, the inhibition entry at Cathepsin B [7] and on Cathepsin B [1] was “inactive” throughout.

As for `CCCNC(=O)[C@H]1O[C@@H]1C(=O)N[C@H](C(=O)N1CCC[C@H]1C(=O)O)C(C)CC` (single isomer, unassigned), the inhibition at 5 µM with MCF-10A came to 48%.

With `O=[N+]([O-])c1cc(CN2CCN(Cc3ccncc3)CC2)c(O)c2ncccc12`, the Ki at Cathepsin B [2] is 162 µM; at Cathepsin B [3] it was 94 µM; at Cathepsin B [4] it was 143 µM.

On to `O=[N+]([O-])c1ccc(N2CCCC2)c2ccccc12`, for which the Ratio Ki in the test listed under Homo sapiens [10] was 7; in the test listed under Homo sapiens [11], greater than 6. The Ki is 245 µM at Procathepsin L; 251 µM at Pro-cathepsin H [14]; 34 µM on Cathepsin B [2]; 277 µM on Cathepsin B [3]; 170 µM at Cathepsin B [4].

For `C#CCNc1ccc([N+](=O)[O-])c2cccnc12`, the inhibition result on Cathepsin B [7] and at Cathepsin B [1] was “inactive” throughout.

On to `N#CCN(Cc1ccccc1)Cc1cc([N+](=O)[O-])c2cccnc2c1O`, for which the values for the Ki on Cathepsin B [5], at Cathepsin B [6] and on Cathepsin B [8] were 8 µM, 79 µM and 19 µM, respectively.

Regarding `CCOC(=O)N1CCN(Cc2cc([N+](=O)[O-])c3cccnc3c2O)CC1`, the Ki is 156 µM on Cathepsin B [2], 87 µM on Cathepsin B [3] and 129 µM at Cathepsin B [4].

As to `O=[N+]([O-])c1cc(CNCc2ccccc2)c(O)c2ncccc12`, the Ki came out at 154 µM at Cathepsin B [2], 58 µM at Cathepsin B [3] and 198 µM at Cathepsin B [4].

On to `CCOC(=O)C1CCN(c2ccc([N+](=O)[O-])c3cccnc23)CC1`, for which the values for the Ki at Cathepsin B [2], on Cathepsin B [3] and at Cathepsin B [4] were 38 µM, 113 µM and 162 µM, respectively.
